Ki data for 63 compounds are collected here from ChEMBL document CHEMBL1132300, “1,3-Disubstituted benzazepines as novel, potent, selective neuropeptide Y Y1 receptor antagonists” (J Med Chem, 1999).

For this experiment, the target named is T1, Neuropeptide Y receptor type 1 (Homo sapiens, UniProt P25929).
T1 sequence (P25929 whole entry): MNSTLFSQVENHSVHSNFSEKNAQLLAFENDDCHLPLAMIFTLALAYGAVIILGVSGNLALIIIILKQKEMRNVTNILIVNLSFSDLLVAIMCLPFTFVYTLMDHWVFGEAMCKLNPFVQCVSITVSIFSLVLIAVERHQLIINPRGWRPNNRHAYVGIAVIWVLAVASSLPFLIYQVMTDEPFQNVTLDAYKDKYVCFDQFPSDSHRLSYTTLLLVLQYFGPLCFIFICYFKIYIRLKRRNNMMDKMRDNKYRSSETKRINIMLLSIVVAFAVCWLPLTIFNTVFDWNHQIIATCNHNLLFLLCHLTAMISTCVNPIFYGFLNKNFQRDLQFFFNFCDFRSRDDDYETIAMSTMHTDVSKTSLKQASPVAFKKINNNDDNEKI
In words: In vitro binding affinity towards Neuropeptide Y receptor type 1 was determined as potency to displace [125I]-peptide YY binding to human neuroblastoma SK-N-MC cells. In kind it is cell-based. The gist of the method:
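Intact SK-N-MC cells grown 2 days, washed with HEPES (20 mM)-buffered Hank's solution pH 7.4 plus 1% BSA, then incubated with 0.1 nM [125I]PYY and varying concentrations of unlabeled compound at 37 °C for 60 min. Washed twice with ice-cold buffer, lysed in 1 N NaOH, gamma-counted. Nonspecific binding defined with 10^-6 M NPY.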
In the case of `O=C(Nc1ccccc1)NC1CCc2ccccc2N(Cc2cccc(NC(=O)N3CCOCC3)c2)C1=O` (stereo not drawn), the Ki – broadly, a dissociation constant, usually derived from enzyme kinetics or from competition with a known ligand – is over 10000 nM.

With `CC(C)(C)OC(=O)Nc1cccc(CN2C(=O)C(NC(=O)Nc3ccccc3)CCc3ccccc32)c1` (stereo not drawn), the Ki amounted to 1200 nM.

Compound `CC(C)NC(=O)Nc1cccc(CN2C(=O)C(NC(=O)Nc3ccc4ccsc4c3)CCc3ccccc32)c1` (stereo not drawn) yielded a Ki of 7.8 nM.

For the compound `CC(C)NC(=O)Nc1cccc(CN2C(=O)C(NC(=O)Nc3ccccc3)CCc3ccccc32)c1` (stereo not drawn), the affinity, expressed as Ki, was 43 nM. This Ki is about 5.5-fold higher than that of the compound before.

Consider `CC(C)NC(=O)Nc1cccc(CN2C(=O)C(CNC(=O)Nc3ccccc3)CCc3ccccc32)c1` (stereo not drawn), for which the Ki is 1400 nM.

With `CC(C)NC(=O)Nc1cccc(CN2C(=O)C(NC(=O)Nc3ccc(N)cc3)CCc3ccccc32)c1` (stereo not drawn), the Ki was 200 nM.

Consider `CC(C)NC(=O)Nc1cccc(CN2C(=O)C(NC(=O)Nc3cc[nH]n3)CCc3ccccc32)c1` (stereo not drawn), for which the Ki was over 10000 nM.

Compound `CC(C)NC(=O)Nc1cccc(CN2C(=O)C(NC(=O)Nc3ccccc3F)CCc3ccccc32)c1` (stereo not drawn) gave a Ki of 7.6 nM.

As for `CC(C)NC(=O)Nc1cccc(CN2C(=O)C(NC(=O)Nc3ccc(N(C)C)cc3)CCc3ccccc32)c1` (stereo not drawn), the Ki is 66 nM.

For the compound `CC(C)NC(=O)Nc1cccc(CN2C(=O)C(NC(=O)Nc3cc(F)cc(F)c3)CCc3ccccc32)c1` (stereo not drawn), the Ki stood at 86 nM.

Turning to `CC(C)NC(=O)Cc1cccc(CN2C(=O)C(NC(=O)Nc3ccccc3)CCc3ccccc32)c1` (stereo not drawn), the inhibition constant Ki was 3800 nM.

`CC(C)NC(=O)Nc1cccc(CN2C(=O)C(NC(=O)Nc3ccc4c(c3)OCO4)CCc3ccccc32)c1` (stereo not drawn): the affinity corresponds to a Ki of 28 nM.

Compound `CC(C)NC(=O)Nc1cccc(CN2C(=O)C(NC(=O)Nc3ccc4c(c3)CCC4)CCc3ccccc32)c1` (stereo not drawn) registered a Ki of 17 nM.

For the compound `CC(C)NC(=O)Nc1cccc(CN2C(=O)C(NC(=O)Nc3nc4ccccc4s3)CCc3ccccc32)c1` (stereo not drawn), the Ki came to 690 nM. Compared with the last compound, the Ki is about 41-fold higher.

`CC(C)NC(=O)Nc1cccc(CN2C(=O)C(NC(=O)Nc3ccc(-c4ccccc4)cc3)CCc3ccccc32)c1` (stereo not drawn) gave a Ki of 610 nM.

As for `CC(C)NC(=O)Nc1cccc(CN2C(=O)C(NC(=O)Nc3ccncc3)CCc3ccccc32)c1` (stereo not drawn), the Ki turned out to be 83 nM. Compared with the last compound, the Ki is about 7.3-fold lower.

Turning to `C/N=C(/Nc1ccc(O)cc1)NC1CCc2ccccc2N(Cc2cccc(NC(=O)NC(C)C)c2)C1=O` (stereo not drawn), the Ki was found to be 7.3 nM. Against the preceding compound, the Ki is about 11-fold lower.

The compound `CC(C)NC(=O)Nc1cccc(CN2C(=O)C(NC(=O)Nc3ccccc3)COc3ccccc32)c1` (stereo not drawn) had a Ki of 470 nM.

Turning to `CC(C)NC(=O)Nc1cccc(CN2C(=O)C(NC(=O)Nc3ccc(Cl)cc3)CCc3ccccc32)c1` (stereo not drawn), the affinity corresponds to a Ki of 71 nM.

Compound `CC(C)NC(=O)Nc1cccc(CN2C(=O)C(NC(=O)c3ccccc3)CCc3ccccc32)c1` (stereo not drawn) came in with a Ki of over 10000 nM.

Compound `CNC(=O)Nc1cccc(CN2C(=O)C(NC(=O)Nc3ccccc3)CCc3ccccc32)c1` (stereo not drawn) showed a Ki of 7300 nM.

Turning to `CC(C)NC(=O)Nc1nc(CN2C(=O)C(NC(=O)Nc3ccc(F)cc3F)CCc3ccccc32)cs1` (stereo not drawn), the Ki is over 10000 nM.

As for `CC(C)NC(=O)Nc1cccc(CN2C(=O)C(/N=C(\N)Nc3ccc(O)cc3)CCc3ccccc32)c1` (stereo not drawn), the Ki came to 2.9 nM. This lies in the single-digit nanomolar range.

The compound `CC(C)NC(=O)Nc1cccc(CN2C(=O)C(OC(=O)Nc3ccccc3)CCc3ccccc32)c1` (stereo not drawn) displayed a Ki of 450 nM. Against the preceding compound, the Ki is about 160-fold higher.

Compound `CC(C)NC(=O)Nc1cccc(CN2C(=O)C(NC(=O)Nc3ccc(F)cc3F)CCc3ccccc32)c1` (stereo not drawn) gave a Ki of 7.8 nM.

`CC(C)NC(=O)Nc1cccc(CN2C(=O)C(NC(=O)Oc3ccccc3)CCc3ccccc32)c1` (stereo not drawn) registered a Ki of 2100 nM.

`CC(C)NC(=O)Nc1cccc(CN2C(=O)C(NC(=O)Nc3ccc4[nH]ncc4c3)CCc3ccccc32)c1` (stereo not drawn) had a Ki of 26 nM.

Consider `CC(C)NC(=O)Nc1cccc(CN2C(=O)C(NC(=O)Nc3ccc4scnc4c3)CCc3ccccc32)c1` (stereo not drawn), for which the affinity, expressed as Ki, was 24 nM.

On to `CC(C)NC(=O)Nc1cccc(CN2C(=O)C(COC(=O)Nc3ccccc3)CCc3ccccc32)c1` (stereo not drawn), for which the Ki came to 4100 nM.

On to `CC(C)NC(=O)Nc1cccc(CN2C(=O)C(NS(=O)(=O)c3ccccc3)CCc3ccccc32)c1` (stereo not drawn), for which the Ki came out at 5500 nM.

`NC(=O)Nc1cccc(CN2C(=O)C(NC(=O)Nc3ccccc3)CCc3ccccc32)c1` (stereo not drawn) registered a Ki of over 10000 nM.

For `CC(C)NC(=O)Nc1cccc(CN2C(=O)C(N=C(NCCO)Nc3ccc(O)cc3)CCc3ccccc32)c1` (stereo not drawn), the Ki came to 65 nM.

For `CC(C)NC(=O)Nc1cccc(CN2C(=O)C(NC(=O)Nc3ccc4sccc4c3)CCc3ccccc32)c1` (stereo not drawn), the affinity corresponds to a Ki of 13 nM.

On to `COC(=O)Nc1cccc(CN2C(=O)C(NC(=O)Nc3ccccc3)CCc3ccccc32)c1` (stereo not drawn), for which the Ki is over 10 nM.

`CC(C)NC(=O)Nc1cccc(CN2C(=O)C(NC(=O)Nc3ccc4c(c3)C(=O)N(C)C4=O)CCc3ccccc32)c1` (stereo not drawn) gave a Ki of 780 nM.

`CC(C)NC(=O)Nc1cccc(CN2C(=O)C(NC(=O)Nc3ccc(F)cc3)CCc3ccccc32)c1` (stereo not drawn): the affinity, expressed as Ki, was 29 nM.

`CC(C)NC(=O)Nc1cccc(CN2CCCCC(NC(=O)Nc3ccccc3)C2=O)c1` (stereo not drawn): the affinity corresponds to a Ki of 7000 nM.

Turning to `CC(C)NC(=O)Nc1cccc(CN2C(=O)C(NC(=O)Nc3ccc4ncccc4c3)CCc3ccccc32)c1` (stereo not drawn), affinity was put at a Ki of 56 nM. This Ki lies about 120-fold lower than the previous one.

With `CC(C)NC(=O)Nc1cccc(CN2C(=O)C(NC(=O)Nc3ccccn3)CCc3ccccc32)c1` (stereo not drawn), the Ki stood at 240 nM. This Ki is about 4.3-fold higher than that of the compound before.

For the compound `CC(C)NC(=O)Nc1cccc(CN2C(=O)C(N=C(Nc3ccc(O)cc3)NC(C)C)CCc3ccccc32)c1` (stereo not drawn), affinity was put at a Ki of 36 nM.

`O=C(Nc1cccc(CN2C(=O)C(NC(=O)Nc3ccccc3)CCc3ccccc32)c1)NC1CC1` (stereo not drawn) displayed a Ki of 910 nM.

In turn, `CC(C)NC(=O)Nc1cccc(CN2C(=O)C(NC(=O)Nc3ccc4ccoc4c3)CCc3ccccc32)c1` (stereo not drawn) gave a Ki of 7.8 nM.

In turn, `CC(C)NC(=O)Nc1cccc(CN2C(=O)C(NC(=O)Nc3ccc([N+](=O)[O-])cc3)CCc3ccccc32)c1` (stereo not drawn) displayed a Ki of 88 nM. Against the preceding compound, the Ki is about 11-fold higher.

`CC(C)NC(=O)Nc1cccc(CN2C(=O)C(NC(=O)Nc3cccc(F)c3F)CCc3ccccc32)c1` (stereo not drawn): the Ki was 100 nM. This Ki and that of the compound before are within 1.5-fold of each other.

Take `CC(C)NC(=O)Nc1cccc(CN2C(=O)C(NC(=O)Nc3ccc4c(c3)OCCO4)CCc3ccccc32)c1` (stereo not drawn): the Ki was determined as 18 nM. This Ki lies about 5.6-fold lower than the previous one.

`CC(C)NC(=O)Nc1cccc(CN2C(=O)C(NC(=O)Nc3cnc4ccccc4c3)CCc3ccccc32)c1` (stereo not drawn): the Ki was 140 nM.

`C/N=C(/Nc1ccccc1)NC1CCc2ccccc2N(Cc2cccc(NC(=O)NC(C)C)c2)C1=O` (stereo not drawn) came in with a Ki of 15 nM.

`CC(C)NC(=O)Nc1cccc(CN2C(=O)C(NC(=O)Nc3nccs3)CCc3ccccc32)c1` (stereo not drawn) registered a Ki of 160 nM.

As for `COc1ccc(NC(=O)NC2CCc3ccccc3N(Cc3cccc(NC(=O)NC(C)C)c3)C2=O)cc1` (stereo not drawn), the affinity corresponds to a Ki of 80 nM. Against the preceding compound, the Ki is about 2-fold lower.

In turn, `CC(C)NC(=O)Nc1cccc(CN2C(=O)C(NC(=O)Nc3ccc4ocnc4c3)CCc3ccccc32)c1` (stereo not drawn) gave a Ki of 17 nM.

On to `O=C(Nc1ccccc1)NC1CCc2ccccc2N(Cc2cccc(NC(=O)Oc3ccccc3)c2)C1=O` (stereo not drawn), for which the Ki is over 10000 nM.

As for `CC(C)NC(=O)Nc1cccc(CN2C(=O)C(NC(=O)Nc3ccc4ncsc4c3)CCc3ccccc32)c1` (stereo not drawn), the affinity corresponds to a Ki of 5.1 nM.

Turning to `CC(C)NC(=O)Nc1cccc(CN2C(=O)C(NC(=O)Nc3ccc4[nH]ccc4c3)CCc3ccccc32)c1` (stereo not drawn), the Ki is 18 nM.

`CC(C)NC(=O)Nc1cccc(CN2C(=O)C(NC(=O)Nc3ccccc3)CCCc3ccccc32)c1` (stereo not drawn) yielded a Ki of 56 nM. Compared with the last compound, the Ki is about 3.1-fold higher.

`CN(C(=O)OC(C)(C)C)c1cccc(CN2C(=O)C(NC(=O)Nc3ccccc3)CCc3ccccc32)c1` (stereo not drawn): the Ki is over 10000 nM.

In turn, `CC(C)NC(=O)Nc1cccc(CN2C(=O)C(NC(=O)Nc3ccc4c(c3)C(=O)NC4=O)CCc3ccccc32)c1` (stereo not drawn) yielded an inhibition constant Ki of 25 nM.

The compound `Nc1cccc(CN2C(=O)C(NC(=O)Nc3ccccc3)CCc3ccccc32)c1` (stereo not drawn) showed a Ki of over 10000 nM.

Take `CC(C)CNC(=O)Nc1cccc(CN2C(=O)C(NC(=O)Nc3ccccc3)CCc3ccccc32)c1` (stereo not drawn): the Ki amounted to 140 nM.

Regarding `CC(C)NC(=O)Nc1cccc(CN2C(=O)C(NC(=O)Nc3ccc(O)cc3)CCc3ccccc32)c1` (stereo not drawn), the Ki was determined as 82 nM. This Ki lies about 1.7-fold lower than the previous one.

In the case of `O=C(Nc1ccccc1)Nc1cccc(CN2C(=O)C(NC(=O)Nc3ccccc3)CCc3ccccc32)c1` (stereo not drawn), the Ki was over 10000 nM.

`CC(C)OC(=O)Nc1cccc(CN2C(=O)C(NC(=O)Nc3ccccc3)CCc3ccccc32)c1` (stereo not drawn) registered an inhibitory constant (Ki) of 690 nM.

`CC(C)(C)NC(=O)Nc1cccc(CN2C(=O)C(NC(=O)Nc3ccccc3)CCc3ccccc32)c1` (stereo not drawn) returned a Ki of 75 nM.

`CC(C)NC(=O)Nc1cccc(CN2C(=O)C(NC(=O)Nc3nncs3)CCc3ccccc32)c1` (stereo not drawn) showed a Ki of 150 nM. This Ki lies about 2-fold higher than the previous one.
